Assay results: ChEMBL document CHEMBL1667827, “Pyridylmethylthio derivatives as VEGF inhibitors: part 2” (Bioorg Med Chem Lett, 2011)

Key:
[1] = tested on: HUVEC; experiment: Antiangiogenic activity in HUVEC assessed as inhibition of VEGF-induced proliferation after 3 days by WST-8 assay; format: functional, cell-based; settings: Homo sapiens, 72 h
Method in brief: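 HUVEC seeded and incubated 1 day, then VEGF plus test compound added; cell number counted after 3 further days of incubation. Growth rate calculated relative to control; IC50 is concentration giving half inhibition of VEGF-induced proliferation, in nM.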

[2] = target: CYP3A4 (Homo sapiens, UniProt P08684); experiment: Inhibition of CYP3A4 at 10 uM using testosterone as substrate; format: ADME; settings: probe testosterone
Chain of CYP3A4 (P08684 whole entry): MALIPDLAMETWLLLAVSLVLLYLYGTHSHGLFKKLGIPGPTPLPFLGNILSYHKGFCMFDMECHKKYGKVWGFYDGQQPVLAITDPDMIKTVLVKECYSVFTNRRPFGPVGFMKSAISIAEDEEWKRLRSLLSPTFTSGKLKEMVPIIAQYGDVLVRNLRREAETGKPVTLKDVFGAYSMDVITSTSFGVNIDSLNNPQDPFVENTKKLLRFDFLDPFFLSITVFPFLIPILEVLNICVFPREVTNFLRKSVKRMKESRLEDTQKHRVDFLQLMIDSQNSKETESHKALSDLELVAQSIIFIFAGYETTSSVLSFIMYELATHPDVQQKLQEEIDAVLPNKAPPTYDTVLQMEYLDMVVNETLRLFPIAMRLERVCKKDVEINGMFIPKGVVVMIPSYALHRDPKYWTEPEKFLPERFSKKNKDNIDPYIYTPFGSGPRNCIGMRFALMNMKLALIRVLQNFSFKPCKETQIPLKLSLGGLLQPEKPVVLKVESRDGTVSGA
Method in brief: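 CYP3A4 inhibition measured as percent inhibition at 10 μM test compound, testosterone as substrate.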

[3] = species on record: Rattus norvegicus; experiment: animal or person; settings: Brown Norway, po, 168 h, read-out: INH
[4] = tested on: Rattus norvegicus; experiment: Antiinflammatory activity in Lewis rat adjuvant arthritis model assessed as inhibition of paw edema at 10 mg/kg, po qd for 20 days relative to control; format: functional; settings: 480 h
[5] = tested on: Rattus norvegicus; experiment: Antiangiogenic activity in Brown Norway rat assessed as inhibition of laser-induced neovascularization incidence rate at 3 mg/kg, po qd for 7 days relative to control; format: functional; settings: 168 h
Method in brief: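 Male Brown Norway rats, eight weeks old, under anesthesia and mydriasis; krypton laser photocoagulation of Bruch's membrane. Compound suspension given orally once daily. Seven days after photocoagulation, fluorescein injected via tail vein, fundus photographed, fluorescence leaks counted; neovascularization incidence rate compared with control.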

[6] = tested on: B16; experiment: Antitumor activity against mouse B16 cells xenografted in C57BL/6N mouse assessed as tumor growth at 100 mg/kg, po qd for 10 days relative to control; format: functional; settings: B16, 240 h
Method in brief: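 B16 cell suspension injected subcutaneously under anesthesia into female C57BL/6 mice, six weeks old. Compound suspension given orally once daily; ten days after cell injection, tumors excised and weighed, anti-cancer effect calculated relative to control.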

Row | Compound | inhibition at 10 µM [2] [%] | IC50 [1] [nM] | further results
1 | COC(=O)Nc1cc(CSc2ncccc2C(=O)Nc2cc(C)cc(C)c2)ccn1 |  | 15 | 
2 | Cc1cc(C)cc(NC(=O)c2cccnc2SCc2ccnc(NC(=O)CN(C)C)c2)c1 |  | 22 | 
3 | Cc1cc(C)cc(NC(=O)c2cccnc2SCc2ccnc(NC(=O)CO)c2)c1 |  | 6.6 | 
4 | C[C@H]1C[C@H]2[C@@H]3CCC4=CC(=O)C=C[C@]4(C)[C@@]3(F)[C@@H](O)C[C@]2(C)[C@@]1(O)C(=O)COP(=O)(O)O [BETAMETHASONE PHOSPHORIC ACID] |  |  | inhibition in vivo at 1 mg/kg [3]: 96%
5 | CC(=O)Nc1cc(CSc2ncccc2C(=O)Nc2ccc(OC(F)(F)F)cc2)ccn1 | 38 | 3.9 | 
6 | CC(=O)N(C)c1cc(CSc2ncccc2C(=O)Nc2cc(C)cc(C)c2)ccn1 |  | 65 | 
7 | Cc1cc(C)cc(NC(=O)c2cccnc2SCc2ccnc(C)c2)c1 |  | 68 | 
8 | Clc1ccc(Nc2nnc(Cc3ccncc3)c3ccccc23)cc1 [VATALANIB] |  |  | inhibition in vivo at 10 mg/kg [4]: 23%
9 | CNc1cc(CSc2ncccc2C(=O)Nc2cc(C)cc(C)c2)ccn1 |  | 21 | 
10 | Cc1cc(C)cc(NC(=O)c2cccnc2SCc2cc[n+](C)cc2)c1 |  | > 2000 | 
11 | CNC(=O)c1cc(CSc2ncccc2C(=O)Nc2cc(C)cc(C)c2)ccn1 |  | 18 | 
12 | COc1cc(CSc2ncccc2C(=O)Nc2cc(C)cc(C)c2)ccn1 |  | 100 | 
13 | Cc1cc(C)cc(NC(=O)c2cccnc2SCc2ccnc(N3CCOCC3)c2)c1 |  | 84 | 
14 | CNC(=O)Nc1cc(CSc2ncccc2C(=O)Nc2ccc(OC(F)(F)F)cc2)ccn1 |  | 20 | 
15 | NCC(=O)Nc1cc(CSc2ncccc2C(=O)Nc2ccc(OC(F)(F)F)cc2)ccn1 |  | 49 | 
16 | CCC(=O)Nc1cc(CSc2ncccc2C(=O)Nc2cc(C)cc(C)c2)ccn1 |  | 1.8 | 

Now from value to molecule, other results behind:

Row | inhibition at 10 µM [2] [%] | Compound | IC50 [1] [nM] | further results
17 | 20 | CC(=O)Nc1cc(CSc2ncccc2C(=O)Nc2cc(C)cc(C)c2)ccn1 | < 0.91 | 
18 | 96 | Cc1cc(C)cc(NC(=O)c2cccnc2SCc2ccncc2)c1 |  | 
19 | 14 | Cc1cc(C)cc(NC(=O)c2cccnc2SCc2ccnc(NC(=O)CNCCN(C)C)c2)c1 | 5.9 | inhibition in vivo at 10 mg/kg [4]: 70%; inhibition in vivo at 3 mg/kg [5]: 55%; inhibition in vivo at 100 mg/kg [6]: 83%
20 | 16 | Cc1cc(C)cc(NC(=O)c2cccnc2SCc2cc[n+]([O-])cc2)c1 | 24 | inhibition in vivo at 100 mg/kg [6]: 76%
21 | 24 | CNC(=O)Nc1cc(CSc2ncccc2C(=O)Nc2cc(C)cc(C)c2)ccn1 | 8.8 | inhibition in vivo at 100 mg/kg [6]: 43%
22 | 23 | Cc1cc(C)cc(NC(=O)c2cccnc2SCc2ccnc(NC(=O)CNCCCO)c2)c1 | 18 | inhibition in vivo at 100 mg/kg [6]: 77%
23 | 10 | Cc1cc(C)cc(NC(=O)c2cccnc2SCc2ccnc(NC(=O)CN)c2)c1 | 48 | 
24 | 60 | Cc1cc(C)cc(NC(=O)c2cccnc2SCc2ccnc(Cl)c2)c1 | 12 | 
25 | 19 | CN(C)CC(=O)Nc1cc(CSc2ncccc2C(=O)Nc2ccc(OC(F)(F)F)cc2)ccn1 | 35 | 
26 | 33 | O=C(CNCCCO)Nc1cc(CSc2ncccc2C(=O)Nc2ccc(OC(F)(F)F)cc2)ccn1 | 26 | inhibition in vivo at 100 mg/kg [6]: 79%
27 | 17 | O=C(CO)Nc1cc(CSc2ncccc2C(=O)Nc2ccc(OC(F)(F)F)cc2)ccn1 | 7.4 | inhibition in vivo at 100 mg/kg [6]: 85%
28 | 29 | CN(C)CCNCC(=O)Nc1cc(CSc2ncccc2C(=O)Nc2ccc(OC(F)(F)F)cc2)ccn1 | 18 | inhibition in vivo at 100 mg/kg [6]: 79%
29 | 48 | Cc1cc(C)cc(NC(=O)c2cccnc2SCc2ccnc(C#N)c2)c1 | 3.5 | 
30 | 69 | CSc1cc(CSc2ncccc2C(=O)Nc2cc(C)cc(C)c2)ccn1 | 100 | 
31 | 40 | Cc1cc(C)cc(NC(=O)c2cccnc2SCc2ccnc(F)c2)c1 | 13 | 
32 | 21 | Cc1cc(C)cc(NC(=O)c2cccnc2SCc2ccnc(N)c2)c1 | 5.8 | 
